The values that follow come from PubChem BioAssay AID504382 (The Scripps Research Institute Molecular Screening Center, 2011).

Among all 2,500 compounds or so, about 460 (18%) were called active. These entries were drawn from the full list. A number with no mark means an inactive call.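 Rule for the calls: active = mean activation above a cutoff of low control average plus 3 SD from the earlier screen (cut at about 12% in these data); inactive = the rest.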

The nature of the experiment: compound fluorescence interference without thin filaments, confirmation, artefact control for cardiac RTF calcium sensitizer project, biochemical (AID 504382). The conditions noted are these: IANBD fluorescence interference counterscreen, buffer, EC20 Ca2+; at 7.2 µM; active compounds read high. In short, it runs like this: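 Medium: MOPS buffer, 190 mM, with KCl, MgCl2, EGTA, NTA, DTT, pH 7.20; Dosing: one dose of 7.2 µM, 0.7% DMSO; Probe or stimulus: calcium at EC20 level, 0.472 mM final; Incubation: 15 min, 25 °C; Evaluation: compound fluorescence interference relative to control well signal range; Signal: fluorescence, 480/540 nm.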
Background: The purpose of a counterscreen is to sort out artefacts and off-target activity.
For `CN(C)P(=O)(CCl)Nc1ccccc1` (centres undefined), the fluorescence artifact activation is 10%. The result for `C[C@]12CCC3C(CC[C@H]4C[C@@H](O)[C@H](O)C[C@]34C)C1CC[C@@H]2O` (some centres undefined) reads 4.4%; that for `Cn1c(O)c(/C=C/C=Nc2ccccc2)c(=O)n(C)c1=O`, -0.08%.

As to `COC(=O)[C@H]1C[C@@H]1[C@H](NP(=O)(c1ccccc1)c1ccccc1)c1ccccc1`, the fluorescence artifact activation was 0.01%. Under `COC(=O)C1=C(c2cccc(OC)c2OC)C[C@@H]2CC[C@H]1N2C(=O)NCCCOC(C)C` stands 0.79%. As for `CCN(CC)c1ccc(C=C2C(=O)N(C)C(=S)N(C)C2=O)o1`, the fluorescence artifact activation was -0.01%. Consider `CCCCn1c(O)c(C(=O)/C=C/c2c[nH]c3ccccc23)c(=O)[nH]c1=O`, for which the fluorescence artifact activation is 3%. On to `O=c1[nH]c(=O)n(-c2ccccc2)c(O)c1/C=C/C=Nc1ccccc1`, for which the fluorescence artifact activation is 0.01%. Regarding `Nc1ccc2ccc3cccc[n+]3c2c1`, the fluorescence artifact activation was 0.21%.

For the compound `O=c1cc(C(F)(F)F)c2cc3c4c(c2o1)CCCN4CCC3`, the fluorescence artifact activation was 19.7% (active). The result for `O=C1NC(=O)N(c2ccc3c(c2)OCO3)C(=O)/C1=C/c1ccc(N2CCCC2)o1` reads 0.12%. The result for `CCN(CC)CCCOC(=O)C(OC(C)C)(c1ccccc1)c1ccccc1` reads 17.1% (active). As to `COc1ccc2c3c([nH]c2c1)C(C)=NCC3`, the fluorescence artifact activation was 0.04%. Take `COc1cccc2c1C(=O)c1c(O)c3c(c(O)c1C2=O)CC(O)(C(C)=NO)CC3OC1CC(N)C(O)C(C)O1` (centres undefined): the fluorescence artifact activation is 0.43%. As to `CN1CCc2cc3c(c4c2C1Cc1ccccc1-4)OCO3` (centres undefined), the fluorescence artifact activation was 0.18%. As for `O=[N+]([O-])c1ccc(N2CCCCCC2)c2nonc12`, the fluorescence artifact activation is 6.24%. The result for `Cc1ccc(-n2c(O)c(/C=C/C=Nc3ccccc3)c(=O)[nH]c2=O)cc1` reads 7.82%; that for `CCOC(=O)c1ccccc1C(=O)OCC`, 1510% (active). Under `COCCNC(=O)c1c(N)n(Cc2ccco2)c2nc3ccccc3nc12` stands 1.48%. Under `COC(=O)C1=C(c2cccc(C#N)c2)C[C@@H]2CC[C@H]1N2C(=O)N1CCOCC1` stands 1.36%; under `CN1C(=O)/C(=C\c2ccc(N3CCCCC3)o2)C(=O)NC1=S`, 0.13%. Turning to `Nc1c(C(=O)NCC2CCCO2)c2nc3ccccc3nc2n1Cc1ccco1` (centres undefined), the fluorescence artifact activation was 732% (active). As to `Cc1cc2c(C(F)(F)F)cc(=O)oc2c2c1NCCC2`, the fluorescence artifact activation was 26.6% (active). For `O=C(CN1CCN(c2ccccc2F)CC1)Nc1cccnc1Cl`, the fluorescence artifact activation was 6.53%.
